Results on 2 compounds are retold here after ChEMBL document CHEMBL1240310, “Combinatorial chemistry identifies high-affinity peptidomimetics against alpha4beta1 integrin for in vivo tumor imaging” (Nat Chem Biol, 2006).

Experiment [1] deals with CHO. Nature of the experiment: Binding affinity to human alpha4 S186A mutant/hamster beta-1 integrin expressed in CHO cells by flow cytometry. The class given is cell-based. The essentials: (§1)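 CHO cells stably expressing wild-type or single-Ala mutant human α4 paired with endogenous hamster β1. Cells incubated with biotinylated ligand in TBS (1 mM Mn2+), then SA-PE, and read by flow cytometry. Binding normalized to α4 expression measured with mAb B5G10. Mean ± s.d. of triplicates.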
On the technique in general: A flow cytometer gives signals particle by particle.

Experiment [2] concerns Mus musculus. In words: In vivo inhibition of alpha4beta1 integrin expressed in human Molt-4 cells xenografted into mouse at 60 nmol/kg, iv up to 44 hrs by NIRF imaging. The class given is functional, organism-based. The procedure, abridged: (§2)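 Nude (nu/nu) mice bearing subcutaneous shoulder Molt-4 xenografts (about 5 × 10^6 cells injected; tumors 0.5–1.0 cm). Probe made by complexing biotinylated ligand with SA-Alexa Fluor680 at 5:1 molar ratio, 1 h, 4 °C. Given 60 nmol kg-1 i.v. (n = 3). Imaged under pentobarbital anesthesia (60 mg kg-1 i.p.) at 0–44 h; excitation 625 nm, emission 700 nm, 30 s exposure. Tumor vs normal ROI intensities compared.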

The target of experiment [3] is T1, Integrin alpha-4/beta-1 (Homo sapiens) (UniProt P05556+P13612). In words: Inhibition of integrin alpha-4-beta-1-mediated Jurkat cell adhesion to CS-1 coated surface by BCECF fluorescence analysis.
The test system of experiment [4] is CHO. In words: Binding affinity to human alpha4 N200A mutant/hamster beta-1 integrin expressed in CHO cells by flow cytometry. The class given is cell-based. The procedure, abridged:
as §1

For experiment [5], the target named is T1, Integrin alpha-4/beta-1 (Homo sapiens). In words: Binding affinity to alpha4beta1 integrin expressed in human Reh cells by flow cytometry. The class given is cell-based. The procedure, abridged: (§3)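 Cells (0.5 × 10^6) incubated with biotinylated ligand (100 nM) for 1 h at 4 °C in TBS with 1 mM Mg2+/Mn2+, washed, then stained with SA-PE. Fluorescence of 10,000 cells read by flow cytometry. Integrin-transfected CHO lines as previously described; α4 expression probed with anti-α4 mAb P1H4 plus FITC secondary.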

Experiment [6] deals with CHO. Nature of the experiment: Binding affinity to alpha4beta1 integrin G184A mutant expressed in CHO cells by flow cytometry. The class given is cell-based. The procedure, abridged: as §1
The target in experiment [7] is Integrin alpha2/beta1 (Homo sapiens) (UniProt P05556+P17301). In words: Binding affinity to alpha2beta1 integrin expressed in CHO cells by flow cytometry. The class given is cell-based. The essentials: as §3
In experiment [8] the test system is CHO. Nature of the experiment: Binding affinity to human alpha4 P183A mutant/hamster beta-1 integrin expressed in CHO cells by flow cytometry. The class given is cell-based. The procedure, abridged: as §1
Experiment [9] has as its system CHO. Nature of the experiment: Binding affinity to human alpha4 W188A mutant/hamster beta-1 integrin expressed in CHO cells by flow cytometry. The class given is cell-based. The procedure, abridged: as §1
Experiment [10] relates to CHO. Nature of the experiment: Binding affinity to human alpha4 Y202A mutant/hamster beta-1 integrin expressed in CHO cells by flow cytometry. The class given is cell-based. The essentials: as §1
In experiment [11] the test system is CHO. In words: Binding affinity to human alpha4 K203A mutant/hamster beta-1 integrin expressed in CHO cells by flow cytometry. The class given is cell-based. The procedure, abridged:
as §1

For experiment [12], the target named is T1, Integrin alpha-4/beta-1 (Homo sapiens). Nature of the experiment: Binding affinity to alpha4beta1 integrin expressed in human K562 cells by flow cytometry. The class given is cell-based. The essentials: as §3
Experiment [13] deals with CHO. In words: Binding affinity to human alpha4 K201A mutant/hamster beta-1 integrin expressed in CHO cells by flow cytometry. The class given is cell-based. The essentials:
as §1

In experiment [14] the target is T1, Integrin alpha-4/beta-1 (Homo sapiens). In words: Binding affinity to alpha4beta1 integrin expressed in CHO cells by flow cytometry. The class given is cell-based. The procedure, abridged:
as §3

The test system of experiment [15] is CHO. In words: Binding affinity to human alpha4 N196A mutant/hamster beta-1 integrin expressed in CHO cells by flow cytometry. The class given is cell-based. The procedure, abridged:
as §1

Experiment [16] deals with CHO. Nature of the experiment: Binding affinity to human alpha4 S185A mutant/hamster beta-1 integrin expressed in CHO cells by flow cytometry. The class given is cell-based. The procedure, abridged:
as §1

Experiment [17] concerns the target ITGB1-ITGA9 complex (Homo sapiens) (UniProt P05556+Q13797). Nature of the experiment: Binding affinity to alpha9beta1 integrin expressed in CHO cells by flow cytometry. The class given is cell-based. The essentials: as §3
In experiment [18] the test system is CHO. In words: Binding affinity to human alpha4 Y195A mutant/hamster beta-1 integrin expressed in CHO cells by flow cytometry. The class given is cell-based. The procedure, abridged:
as §1

Experiment [19] deals with T1, Integrin alpha-4/beta-1 (Homo sapiens). In words: Binding affinity to alpha4beta1 integrin expressed in human HL-60 cells by flow cytometry. The class given is cell-based. The essentials: as §3
The subject of experiment [20] is CHO. Nature of the experiment: Binding affinity to human alpha4 T189A mutant/hamster beta-1 integrin expressed in CHO cells by flow cytometry. The class given is cell-based. The essentials: as §1
Experiment [21] concerns CHO. In words: Binding affinity to human alpha4 G190A mutant/hamster beta-1 integrin expressed in CHO cells by flow cytometry. The class given is cell-based. The essentials: as §1
Experiment [22] relates to CHO. Nature of the experiment: Binding affinity to human alpha4 S191A mutant/hamster beta-1 integrin expressed in CHO cells by flow cytometry. The class given is cell-based. The procedure, abridged: as §1
Experiment [23] deals with CHO. In words: Binding affinity to human alpha4 G181A mutant/hamster beta-1 integrin expressed in CHO cells by flow cytometry. The class given is cell-based. The procedure, abridged: as §1
Experiment [24] concerns the target ITGA6-ITGB1 complex (Homo sapiens) (UniProt P05556+P23229). In words: Binding affinity to alpha6beta1 integrin expressed in CHO cells by flow cytometry. The class given is cell-based. The procedure, abridged: as §3
Experiment [25] deals with T1, Integrin alpha-4/beta-1 (Homo sapiens). Nature of the experiment: Binding affinity to alpha4beta1 integrin expressed in peripheral blood lymphocytes in presence of Mn2+. The class given is cell-based. The procedure, abridged: (§4)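 Normal peripheral blood lymphocytes isolated from healthy-donor blood by Ficoll-Paque gradient. Cells (0.5 × 10^6) incubated 1 h at 4 °C with biotinylated ligand (100 nM) in TBS, then SA-PE, and 10,000 cells read by flow cytometry. Mn2+ added for integrin activation where indicated. Activation state checked with anti-β1 LIBS mAb.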

The target of experiment [26] is Integrin alpha-M/beta-2 (Homo sapiens) (UniProt P05107+P11215). Nature of the experiment: Binding affinity to alphaMbeta2 integrin expressed in CHO cells by flow cytometry. The class given is cell-based. The essentials: as §3
For experiment [27], the target named is T1, Integrin alpha-4/beta-1 (Homo sapiens). In words: Inhibition of integrin alpha-4-beta-1-mediated Jurkat cell adhesion to VCAM-1 coated surface by BCECF fluorescence analysis. The class given is cell-based.
Experiment [28] concerns CHO. Nature of the experiment: Binding affinity to human alpha4 Y187A mutant/hamster beta-1 integrin expressed in CHO cells by flow cytometry. The class given is cell-based. The essentials:
as §1

Experiment [29] deals with CHO. In words: Binding affinity to wild type human alpha4hamster beta-1 integrin expressed […] cells by flow cytometry. The class given is cell-based. The procedure, abridged: as §1
Experiment [30] deals with T1, Integrin alpha-4/beta-1 (Homo sapiens). In words: Binding affinity to alpha4beta1 integrin expressed in peripheral blood lymphocytes. The class given is cell-based. The essentials: as §4
For experiment [31], the target named is Intercellular adhesion molecule (ICAM-1), Integrin alpha-L/beta-2 (Homo sapiens) (UniProt P20701+P05362+P05107). In words: Binding affinity to alphaLbeta2 integrin expressed in CHO cells by flow cytometry. The class given is cell-based. The procedure, abridged:
as §3

Experiment [32] addresses T1, Integrin alpha-4/beta-1 (Homo sapiens). Nature of the experiment: Binding affinity to alpha4beta1 integrin transfected human Molt-4 cells by flow cytometry. The class given is cell-based. The procedure, abridged: as §3
Experiment [33] relates to Mus musculus. Nature of the experiment: In vivo inhibition of alpha4beta1 integrin expressed in human Molt-4 cells xenografted into mouse at 60 nmol/kg, iv up to 24 hrs by NIRF imaging. The class given is functional, organism-based. The essentials:
as §2
A general note: Xenograft models place foreign cells or tissue in a host animal.

Active and inactive are the calls of the source. The rule behind the calls is not given here.

Chain of Integrin alpha-M/beta-2 (Homo sapiens) (P05107 23-769 limits assumed, other chains not shown): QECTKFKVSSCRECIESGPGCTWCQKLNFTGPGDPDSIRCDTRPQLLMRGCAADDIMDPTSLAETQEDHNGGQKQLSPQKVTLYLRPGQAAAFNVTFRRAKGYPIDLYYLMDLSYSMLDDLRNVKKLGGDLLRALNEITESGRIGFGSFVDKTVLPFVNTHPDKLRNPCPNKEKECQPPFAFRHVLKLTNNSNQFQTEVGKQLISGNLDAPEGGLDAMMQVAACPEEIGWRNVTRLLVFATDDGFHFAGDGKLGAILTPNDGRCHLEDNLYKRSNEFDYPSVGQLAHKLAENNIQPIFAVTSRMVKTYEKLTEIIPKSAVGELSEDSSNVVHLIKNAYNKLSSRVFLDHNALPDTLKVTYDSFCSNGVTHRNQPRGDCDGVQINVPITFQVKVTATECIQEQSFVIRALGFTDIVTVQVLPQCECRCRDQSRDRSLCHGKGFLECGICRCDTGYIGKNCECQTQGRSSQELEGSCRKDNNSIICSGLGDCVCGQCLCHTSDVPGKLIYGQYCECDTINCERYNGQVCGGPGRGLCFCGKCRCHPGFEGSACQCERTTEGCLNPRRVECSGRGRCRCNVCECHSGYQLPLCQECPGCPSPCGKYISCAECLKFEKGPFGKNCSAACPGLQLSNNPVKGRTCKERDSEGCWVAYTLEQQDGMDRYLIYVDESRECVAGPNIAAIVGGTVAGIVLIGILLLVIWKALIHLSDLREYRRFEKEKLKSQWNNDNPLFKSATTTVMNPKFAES

As to `Cc1ccccc1NC(=O)Nc1ccc(CC(=O)N[C@@H](CCCCNC(=O)/C=C/c2cccnc2)C(=O)N[C@@H](CCCC(=O)O)C(=O)NC2(C(N)=O)CCCCC2)cc1`, the outcome (in the experiment with CHO [1]; in the experiment on CHO [4]; in experiment [5]; in the experiment with CHO [6]; in the experiment on CHO [8]; in the experiment on CHO [10]) was Active. Besides, the result (in the experiment with CHO [11]; in experiment [12]; in the experiment on CHO [13]; in [14]; in the experiment with CHO [15]; in the experiment on CHO [16]) was Active. The outcome (in the experiment on CHO [18]; in [19]; in the experiment with CHO [20]; with CHO [22]; in the experiment with CHO [23]; in [25]) was Active. The outcome (in the experiment on CHO [29]; in experiment [32]) was Active. Besides, the inhibition result (in the experiment with Mus musculus [2]; in experiment [3]; in experiment [27]) was “Active” in each case. Moreover, the result (in [7]; in the experiment with CHO [9]; in experiment [17]; in the experiment with CHO [21]; in [24]; in experiment [26]) was inactive. The result (in the experiment on CHO [28]; in experiment [30]; in experiment [31]) was inactive.
On to `Cc1ccccc1NC(=O)Nc1ccc(CC(=O)N[C@@H](CCCCNC(=O)/C=C/c2cccnc2)C(=O)N[C@@H](CCCC(=O)O)C(=O)NC2(C(=O)NCCOCCOCCNC(=O)CCC(=O)NCCOCCOCCNC(=O)CCC(=O)N[C@@H](CCCCNC(=O)CCCC[C@@H]3SC[C@@H]4NC(=O)N[C@@H]43)C(N)=O)CCCCC2)cc1`, for which the inhibition entry in the experiment on Mus musculus [33] is “inactive”.
